From ChEMBL document CHEMBL1125733, “Fluoronaphthyridines and -quinolones as antibacterial agents. 3. Synthesis and structure-activity relationships of new 1-(1,1-dimethyl-2-fluoroethyl), 1-[1-methyl-1-(fluoromethyl)-2-fluoroethyl], and 1-[1,1-(difluoromethyl)-2-fluoroethyl] substituted derivatives” (J Med Chem, 1991)
In brackets after ≈: the same amount, converted by molar mass.

Tests used:
Escherichia coli [1] = assay: In vitro antibacterial activity against Escherichia coli A 15119; type: functional
Enterobacter cloacae = assay: In vitro antibacterial activity against Enterobacter cloacae A 9656; type: functional
Klebsiella pneumoniae = assay: In vitro antibacterial activity against Klebsiella pneumoniae A 9664; type: functional
Morganella morganii = assay: In vitro antibacterial activity against Morganella morganii A 15153; type: functional
Pseudomonas aeruginosa [2] = assay: Compound was tested in vitro for its antibacterial activity (minimum inhibitory concentration, MIC) against Pseudomonas aeruginosa A 9843; type: functional
Proteus mirabilis = assay: In vitro antibacterial activity (minimum inhibitory concentration, MIC) against Proteus mirabilis A 9900; type: functional
Enterococcus faecalis [3] = assay: Compound was tested in vitro for its antibacterial activity (minimum inhibitory concentration) against Enterococcus faecalis A 9809 (gram positive).; type: functional
Serratia marcescens = assay: In vitro antibacterial activity (minimum inhibitory concentration) against Serratia marcescens A 20019.; type: functional
Staphylococcus aureus [4] = assay: In vitro antibacterial activity (minimum inhibitory concentration, MIC) against Staphylococcus aureus A 9537.; type: functional
Mus musculus [5] = assay: Compound was evaluated in vivo in blood samples from the orbital sinus for its concentration using Area under the time-concentration curve after 40 mg/kg intramuscular administration to mice; type: ADME, organism-based; set-up: dose 40 mg/kg, route intramuscular; details: im
How it was run: (§1)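 Mice were dosed at 40 mg/kg, either orally with a blunt needle and syringe or intramuscularly, with separate groups for each route. Blood was drawn from the orbital sinus at 5, 15, 30, 60, 120 and 180 min. Urine was pooled over 24 h. Drug levels were measured by agar disk diffusion microbioassay with Salmonella enteritidis A9531 as the assay organism.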

[6] = Compound was evaluated in vivo in blood samples from the orbital sinus for its concentration after an intramuscular administration of 40 mg/kg in mice; type: ADME, organism-based; set-up: dose 40 mg/kg, route intramuscular; details: mouse, im; how it was run: as §1
Bacteroides fragilis = assay: Compound was tested in vitro for its antibacterial activity (minimum inhibitory concentration) against Bacteroides fragilis A 22862.; type: functional; details: A22862
Enterococcus faecalis [7] = assay: In vitro antibacterial activity against Enterococcus faecalis A 9809; type: functional
Escherichia coli [8] = assay: Compound was tested for the dose to protect 50% of mice from lethal infection against Escherichia coli A 15119 after peroral administration to OF1-strain of female Swiss mice.; type: functional; details: po, read-out: PD50
How it was run: (§2)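 Compounds dissolved in sterile water and given orally to female OF1 Swiss mice weighing 18-25 g, five mice per group.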

Haemophilus influenzae = assay: In vitro antibacterial activity against Haemophilus influenzae A 21515; type: functional
Mus musculus [9] = assay: Compound was evaluated in vivo in urine sample collected over 24 hours for its concentration after 40 mg/kg intramuscular administration to mice; type: functional; how it was run: as §1
Mus musculus [10] = assay: Compound was evaluated in vivo in urine sample collected over 24 hours for its concentration after 40 mg/kg peroral administration to mice; type: functional; details: route oral; how it was run: as §1
Pseudomonas aeruginosa [11] = assay: Compound was tested for the dose to protect 50% of mice from lethal infection against Pseudomonas aeruginosa A9843 after peroral administration to OF1-strain of female Swiss mice.; type: functional; details: po, read-out: PD50; how it was run: as §2
[12] = Compound was tested for the dose to protect 50% of mice from lethal infection against Streptococcus pneumoniae after peroral administration to OF1-strain of female Swiss mice.; type: functional; details: po, read-out: PD50; how it was run: as §2
Staphylococcus aureus [13] = assay: Compound was tested for the dose to protect 50% of mice from lethal infection against Staphylococcus aureus A 9606 after peroral administration to OF1-strain of female Swiss mice.; type: functional; details: po, read-out: PD50; how it was run: as §2
Streptococcus pneumoniae = assay: In vitro antibacterial activity against Streptococcus pneumoniae A 9585; type: functional
Staphylococcus aureus [14] = assay: In vitro antibacterial activity against Staphylococcus aureus A 24227; type: functional
Mus musculus [15] = species: Mus musculus; details: in vivo, po, 40 mg/kg
in vivo [16] = details: dog, po, 25 mg/kg
in vivo [17] = details: mouse, po, 40 mg/kg
Canis familiaris [18] = assay: Compound was evaluated in vivo in urine sample collected over 24 hours for its concentration after 25 mg/kg peroral administration to dogs.; details: route oral
[19] = Compound was evaluated in vivo in blood samples from the orbital sinus for its concentration after a peroral administration of 40 mg/kg in mice; type: ADME, organism-based; set-up: dose 40 mg/kg, route oral; details: mouse, po; how it was run: as §1
[20] = Compound was evaluated in vivo in blood samples from the orbital sinus for its half life after 40 mg/kg of intramuscular administration in mice.; type: ADME, organism-based; set-up: dose 40 mg/kg, route intramuscular; details: mouse, im
Mus musculus [21] = assay: Compound was evaluated in vivo in urine sample collected over 24 hours for its concentration after 40 mg/kg an intramuscular administration to mice; type: functional; how it was run: as §1
[22] = Compound was evaluated in vivo in blood samples from the orbital sinus for its concentration after an intramuscular administration of 40 mg/kg in mice.; type: ADME, organism-based; set-up: dose 40 mg/kg, route intramuscular; details: mouse, im; how it was run: as §1
Canis familiaris [23] = species: Canis familiaris; details: dog, in vivo, po, 25 mg/kg
in vivo [24] = details: dog, po, 25 mg/kg; remark: listed apart in the source
in vivo [25] = details: mouse, blood, po, 40 mg/kg
[26] = Compound was evaluated in vivo in blood samples from the orbital sinus for its concentration after a intramuscular administration 40 mg/kg in mice; type: ADME, organism-based; set-up: dose 40 mg/kg, route intramuscular; details: mouse, im; how it was run: as §1

SMILES	MIC (Escherichia coli [1]) [µg/mL]	MIC (Enterobacter cloacae) [µg/mL]	MIC (Klebsiella pneumoniae) [µg/mL]	MIC (Morganella morganii) [µg/mL]	MIC (Pseudomonas aeruginosa [2]) [µg/mL]	MIC (Proteus mirabilis) [µg/mL]	MIC (Serratia marcescens) [µg/mL]	MIC (Staphylococcus aureus [4]) [µg/mL]	AUC (Mus musculus [5]) [ng·h/mL]	MIC (Bacteroides fragilis) [µg/mL]	MIC (Enterococcus faecalis [7]) [µg/mL]	ED50 (Escherichia coli [8]) [mg/kg]	MIC (Haemophilus influenzae) [µg/mL]	UR (Mus musculus [10]) [%]	ED50 (Pseudomonas aeruginosa [11]) [mg/kg]	ED50 [12] [mg/kg]	ED50 (Staphylococcus aureus [13]) [mg/kg]	MIC (Streptococcus pneumoniae) [µg/mL]	MIC (Staphylococcus aureus [14]) [µg/mL]	AUC (Mus musculus [15]) [ng·h/mL]	further results
CC(C)(C)n1cc(C(=O)O)c(=O)c2cc(F)c(N3C[C@H]4CC3CN4)cc21	0.5 (≈ 1.39 µM)	0.25 (≈ 0.696 µM)	0.13 (≈ 0.362 µM)	2 (≈ 5.56 µM)	0.5 (≈ 1.39 µM)	4 (≈ 11.1 µM)	4 (≈ 11.1 µM)	0.5 (≈ 1.39 µM)													MIC (Enterococcus faecalis [3]): 2 µg/mL (≈ 5.56 µM)
O=C(O)c1cn(C2CC2)c2cc(N3CCNCC3)c(F)cc2c1=O [CIPROFLOXACIN]			0.06 (≈ 0.181 µM)			0.008 (≈ 0.0241 µM)	0.03 (≈ 0.0905 µM)	0.06 (≈ 0.181 µM)	21000	4 (≈ 12.1 µM)	0.5 (≈ 1.51 µM)	0.4	0.03 (≈ 0.0905 µM)	30	2.6	> 69	31	0.25 (≈ 0.754 µM)	0.13 (≈ 0.392 µM)	7000	Cmax [6]: 15000 ng/mL; UR (Mus musculus [9]): 46%; Cmax (in vivo [16]): 3000 ng/mL; Cmax (in vivo [17]; in vivo): 6000 ng/mL; UR (Canis familiaris [18]): 17%
CC(C)(C)n1cc(C(=O)O)c(=O)c2cc(F)c(N3CC[C@H](N)C3)cc21.CS(=O)(=O)O	0.016	0.06	0.5	0.13	0.25	0.06	0.13	0.008	15000	8	0.13	9.5	0.008	14	10.2	> 25	14.4	0.06	0.03	5000	Cmax [19]: 3000 ng/mL; half-life [20]: 0.9 h; UR (Mus musculus [21]): 24%; Cmax [22]: 6000 ng/mL; AUC (Canis familiaris [23]): 30000 ng·h/mL; S: 250 µg/mL; Cmax (in vivo [16]): 2800 ng/mL; half-life (in vivo [24]): 4 h; half-life (in vivo [25]): 1.1 h; UR (Canis familiaris [18]): 7.7%
CC(C)(CF)n1cc(C(=O)O)c(=O)c2cc(F)c(N3CC4C[C@@H]3CN4)nc21.Cl	0.06	0.13	0.25	0.25	0.5	0.5	0.25	0.25	20000	8	2	2.4	0.13		4.9	57.4	25	0.5	2	7000	Cmax [6]: 8000 ng/mL; S: 200 µg/mL; Cmax (in vivo [17]; blood): 4000 ng/mL
CC(C)(C)n1cc(C(=O)O)c(=O)c2cc(F)c(N3C[C@H]4C[C@@H]3CN4)nc21	0.008 (≈ 0.0222 µM)	0.016 (≈ 0.0444 µM)	0.016 (≈ 0.0444 µM)	0.06 (≈ 0.166 µM)	0.25 (≈ 0.694 µM)	0.06 (≈ 0.166 µM)	0.06 (≈ 0.166 µM)	0.03 (≈ 0.0832 µM)	25000	4 (≈ 11.1 µM)	0.5 (≈ 1.39 µM)	1.8	0.03 (≈ 0.0832 µM)	34	4.7	29.7	1.6	0.13 (≈ 0.361 µM)	0.03 (≈ 0.0832 µM)	14000	Cmax [6]: 13000 ng/mL; half-life [20]: 1.58 h; UR (Mus musculus [9]): 39%; AUC (Canis familiaris [23]): 55000 ng·h/mL; S: 80 µg/mL; Cmax (in vivo [16]): 5600 ng/mL; Cmax (in vivo [17]; blood): 10000 ng/mL; half-life (in vivo [24]): 4.5 h; half-life (in vivo [25]): 1.6 h; UR (Canis familiaris [18]): 20%
CN1CCN(c2c(F)cc3c(=O)c(C(=O)O)cn(CCF)c3c2F)CC1 [FLEROXACIN]	0.03 (≈ 0.0812 µM)	0.13 (≈ 0.352 µM)	0.13 (≈ 0.352 µM)	0.03 (≈ 0.0812 µM)	2 (≈ 5.42 µM)	0.06 (≈ 0.162 µM)	0.13 (≈ 0.352 µM)	0.06 (≈ 0.162 µM)	32000	1 (≈ 2.71 µM)	8 (≈ 21.7 µM)		0.13 (≈ 0.352 µM)	51				2 (≈ 5.42 µM)	0.25 (≈ 0.677 µM)	23000	Cmax [26]: 20000 ng/mL; half-life [20]: 1.02 h; UR (Mus musculus [9]): 64%; Cmax (in vivo [17]; blood): 12000 ng/mL; half-life (in vivo [25]): 0.967 h
CC(C)(CF)n1cc(C(=O)O)c(=O)c2cc(F)c(N3CC[C@H](N)C3)cc21.CS(=O)(=O)O	0.002	0.004	0.004	0.002	0.13	0.004	0.016	0.03	14000	2	0.13		0.016	4	23.7	> 50	26.4	0.06	0.016	600	Cmax [26]: 8000 ng/mL; half-life [20]: 1.82 h; UR (Mus musculus [9]): 27%; AUC (Canis familiaris [23]): 7300 ng·h/mL; S: 370 µg/mL; Cmax (in vivo [16]): 600 ng/mL; Cmax (in vivo [17]; blood): 1000 ng/mL; half-life (in vivo [24]): 7 h; UR (Canis familiaris [18]): 4.6%
